Results: ChEMBL document CHEMBL2346560, “Structure and function of a potent lipopolysaccharide-binding antimicrobial and anti-inflammatory peptide” (J Med Chem, 2013)
≈ marks a conversion by molar mass, not a printed value. Calls of active or inactive are those of the source. The rule behind the calls is not given here. Bridge positions count the residues as written; N and C are the ends. Peptide text beside a SMILES is read from it.

Assays:
RAW264.7 [1] = experiment: Antiinflammatory activity in mouse RAW264.7 cells assessed as inhibition of LPS-induced NFkappaB translocation from cytoplasm to nucleus at 20 ug/mL preincubated for 1 hr prior to LPS-challenge measured after 3 hrs by Western blotting analysis relative to LPS-treated control; assay type: functional
Summary of the method: (§1)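 RAW 264.7 cells (1 × 10^6/well) were serum-starved in RPMI-1640 for 16 h. They were pretreated with peptide (0, 5, 10, 20 µg/mL) for 1 h, then given LPS (E. coli 055:B5, 0 or 100 ng/mL) for 3 h. Cells were washed in ice-cold PBS, and cytoplasmic or nuclear fractions were blotted for TLR4, JNK, NF-κB p65 and β-actin. Control was LPS alone.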

RAW264.7 [2] = experiment: Antiinflammatory activity in mouse RAW264.7 cells assessed as inhibition of LPS-induced NFkappaB translocation from cytoplasm to nucleus preincubated for 1 hr prior to LPS-challenge measured after 3 hrs by Western blotting analysis; assay type: functional, cell-based; summary of the method: as §1
RAW264.7 [3] = experiment: Antiinflammatory activity in mouse RAW264.7 cells assessed as inhibition of LPS-induced JNK1 expression preincubated for 1 hr prior to LPS-challenge measured after 3 hrs by Western blotting analysis; assay type: functional, cell-based; summary of the method: as §1
RAW264.7 [4] = experiment: Antiinflammatory activity in mouse RAW264.7 cells assessed as inhibition of LPS-induced MCP1 production at 20 ug/mL after 24 hrs by ELISA relative to control; assay type: functional; details: RAW264.7, 24 h
Summary of the method: (§2)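 RAW 264.7 cells (2 × 10^5) were plated and allowed to adhere. They were given peptide (2.5, 5, 10, 20 µg/mL) with or without LPS (E. coli 055:B5, 20 ng/mL) for 24 h. Supernatant TNF-α, IL-6 and MCP-1 were measured by ELISA at A450. Controls were LPS alone and untreated cells. Mean ± SEM of three separate experiments.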

RAW264.7 [5] = experiment: Antiinflammatory activity in mouse RAW264.7 cells assessed as inhibition of LPS-induced TNF alpha production at 20 ug/mL after 24 hrs by ELISA relative to control; assay type: functional; details: RAW264.7, 24 h; summary of the method: as §2
RAW264.7 [6] = experiment: Antiinflammatory activity in mouse RAW264.7 cells assessed as inhibition of LPS-induced MCP1 production after 24 hrs by ELISA; assay type: functional, cell-based; summary of the method: as §2
RAW264.7 [7] = experiment: Antiinflammatory activity in mouse RAW264.7 cells assessed as inhibition of LPS-induced TNF alpha production after 24 hrs by ELISA; assay type: functional, cell-based; summary of the method: as §2
RAW264.7 [8] = experiment: Antiinflammatory activity in mouse RAW264.7 cells assessed as inhibition of LPS-induced NO production at 20 ug/mL after 24 hrs by spectrophotometric analysis relative to control; assay type: functional; details: RAW264.7, 24 h
Summary of the method: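 RAW 264.7 cells (1 × 10^7) in RPMI-1640 with 10% FBS and penicillin/streptomycin were treated with peptide (2.5, 5, 10, 20 µg/mL) with or without LPS (E. coli 055:B5, 100 ng/mL) for 24 h. Medium nitrite was measured with Griess reagent at A540 against a NaNO2 standard curve. Control was LPS alone. Mean ± SEM of three separate experiments.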

[9] = Toxicity in human RBC assessed as induction of hemolysis at 50 ug/mL after 30 mins relative to control; assay type: cell-based, Erythrocyte; details: red blood cells (RBC), read-out: Activity
Summary of the method: (§3)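 Human red blood cells incubated with peptide. Hemoglobin release read as absorbance at 540 nm and expressed against 1% Triton X-100 as positive control.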

[10] = Toxicity in human RBC assessed as induction of hemolysis after 30 mins; assay type: cell-based; details: erythrocyte, 0.5 h; summary of the method: as §3
[11] = Toxicity in human RBC assessed as induction of hemolysis at 12.5 ug/mL after 30 mins relative to control; assay type: cell-based, Erythrocyte; details: red blood cells (RBC), read-out: Activity; summary of the method: as §3
Escherichia coli [12] = experiment: Bactericidal activity against Escherichia coli ATCC 25922 at 10 times MIC after 40 mins by colony counting assay (reference value: 131.7 CFU); assay type: functional
Escherichia coli [13] = experiment: Bactericidal activity against Escherichia coli ATCC 25922 at 10 times MIC after 10 mins by colony counting assay (reference value: 58.3 CFU); assay type: functional
Escherichia coli [14] = experiment: Bactericidal activity against Escherichia coli ATCC 25922 at 5 times MIC after 120 mins by colony counting assay (reference value: 1868.3 CFU); assay type: functional
Escherichia coli [15] = experiment: Bactericidal activity against Escherichia coli ATCC 25922 at 5 times MIC after 60 mins by colony counting assay (reference value: 296 CFU); assay type: functional
Escherichia coli [16] = experiment: Bactericidal activity against Escherichia coli ATCC 25922 at 5 times MIC after 5 mins by colony counting assay (reference value: 47.7 CFU); assay type: functional
Escherichia coli [17] = experiment: Bactericidal activity against Escherichia coli ATCC 25922 at MIC after 40 mins by colony counting assay (reference value: 131.7 CFU); assay type: functional
Escherichia coli [18] = experiment: Bactericidal activity against Escherichia coli ATCC 25922 at MIC after 20 mins by colony counting assay (reference value: 79.3 CFU); assay type: functional
Candida albicans [19] = experiment: Antifungal activity against Candida albicans ATCC 2002 treated with MgCl2 after 16 hrs by broth dilution method; assay type: functional; details: ATCC 2002, 16 h
Summary of the method: (§4)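 Salt sensitivity of the MIC. Peptide was tested in water, NaCl, CaCl2, MgCl2 or PBS (Na2HPO4-NaH2PO4, pH 7.4), with every salt at 150 mM. Values are means of three independent experiments, each run in duplicate.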

Bacillus subtilis [20] = experiment: Antibacterial activity against Bacillus subtilis 6633 treated with MgCl2 after 16 hrs by broth dilution method; assay type: functional; details: Bacillus subtilis, 6633, 16 h; summary of the method: as §4
Staphylococcus aureus [21] = experiment: Antibacterial activity against Staphylococcus aureus ATCC 2592 treated with MgCl2 after 16 hrs by broth dilution method; assay type: functional; details: ATCC 2592, 16 h; summary of the method: as §4
Bacillus subtilis [22] = experiment: Antibacterial activity against Bacillus subtilis 6633 treated with CaCl2 after 16 hrs by broth dilution method; assay type: functional; details: Bacillus subtilis, 6633, 16 h; summary of the method: as §4
Pseudomonas aeruginosa [23] = experiment: Antibacterial activity against Pseudomonas aeruginosa ATCC 27853 treated with CaCl2 after 16 hrs by broth dilution method; assay type: functional; details: ATCC 27853, 16 h; summary of the method: as §4
Staphylococcus aureus [24] = experiment: Antibacterial activity against Staphylococcus aureus ATCC 2592 treated with CaCl2 after 16 hrs by broth dilution method; assay type: functional; details: ATCC 2592, 16 h; summary of the method: as §4
Pseudomonas aeruginosa [25] = experiment: Antibacterial activity against Pseudomonas aeruginosa ATCC 27853 treated with PBS after 16 hrs by broth dilution method; assay type: functional; details: ATCC 27853, 16 h; summary of the method: as §4
Candida albicans [26] = experiment: Antifungal activity against Candida albicans ATCC 2002 after 16 hrs by broth dilution method; assay type: functional; details: ATCC 2002, 16 h
Summary of the method: (§5)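 MIC read-out, reported in µg/mL with µM equivalents. Each value is the mean of three independent experiments, each run in duplicate.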

Staphylococcus aureus [27] = experiment: Antibacterial activity against ampicillin, benzylpencillin-resistant Staphylococcus aureus 08A875 after 16 hrs by broth dilution method; assay type: functional; details: 08A875, 16 h; summary of the method: as §5
Escherichia coli [28] = experiment: Antibacterial activity against Escherichia coli ATCC 25922 assessed as cell swelling after 30 mins by scanning electron microscopic analysis; assay type: functional, organism-based
Summary of the method: (§6)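 E. coli (about 2 × 10^7 CFU/mL) was exposed to peptide at 1 × MIC, 37 °C, 30 min, beside an untreated control. Cells were pelleted, fixed in 2.5% buffered glutaraldehyde (4 °C, 2 h), post-fixed in 1% osmium tetroxide (2 h), dehydrated through graded ethanol, frozen in tert-butyl alcohol and vacuum-dried, then imaged by SEM.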

Escherichia coli [29] = experiment: Antibacterial activity against Escherichia coli 08A852 assessed as cell swelling after 30 mins by scanning electron microscopic analysis; assay type: functional, organism-based; summary of the method: as §6

Compound: CC[C@H](C)[C@H](NC(=O)[C@H](Cc1cnc[nH]1)NC(=O)[C@H](CO)NC(=O)[C@@H](NC(=O)[C@@H](NC(=O)[C@@H](NC(=O)[C@@H](NC(=O)[C@H](CCCNC(=N)N)NC(=O)[C@H](CC(C)C)NC(=O)[C@H](CCCCN)NC(=O)[C@H](CCC(=O)O)NC(=O)[C@H](CCCCN)NC(=O)[C@H](CC(C)C)NC(=O)[C@H](CCCCN)NC(=O)[C@@H]1CSSC[C@H](NC(=O)[C@H](CCCCN)NC(=O)[C@@H](N)CCCNC(=N)N)C(=O)N[C@@H](CC(N)=O)C(=O)N[C@@H](Cc2ccccc2)C(=O)N[C@@H](CC(C)C)C(=O)N1)[C@@H](C)O)C(C)C)[C@@H](C)CC)[C@@H](C)O)C(=O)N[C@@H](CC(=O)O)C(=O)N[C@@H](CCCCN)C(=O)N[C@H](C(=O)N[C@@H](CC(C)C)C(=O)N[C@@H](CCCNC(=N)N)C(=O)N1CCC[C@H]1C(=O)N[C@@H](CCC(N)=O)C(=O)NCC(=O)O)C(C)C (H-RKCNFLCKLKEKLRTVITSHIDKVLRPQG-OH; disulfide 3-7)
- inhibition at 20 µg/mL (RAW264.7 [1]): 74%
- inhibition (RAW264.7 [2]): Dose-dependent effect
- inhibition (RAW264.7 [3]): Dose-dependent effect
- inhibition at 20 µg/mL (RAW264.7 [4]): 68%
- inhibition at 20 µg/mL (RAW264.7 [5]): 60%
- inhibition (RAW264.7 [6]): Dose-dependent effect
- inhibition (RAW264.7 [7]): Dose-dependent effect
- inhibition at 20 µg/mL (RAW264.7 [8]): 70%
- hemolysis at 0.5 h, 50 ug/mL [9]: 5.5%
- Activity [10]: Dose-dependent effect
- hemolysis at 0.5 h, 12.5 ug/mL [11]: 2.5%
- CFU (Escherichia coli [12]): 0
- CFU (Escherichia coli [13]): 0
- CFU (Escherichia coli [14]): 0
- CFU (Escherichia coli [15]): 0
- CFU (Escherichia coli [16]): 29.7
- CFU (Escherichia coli [17]): 0
- CFU (Escherichia coli [18]): 11.3
- MIC (Candida albicans [19]): 2.35 µg/mL (≈ 0.686 µM)
- MIC (Bacillus subtilis [20]): 75 µg/mL (≈ 21.9 µM)
- MIC (Staphylococcus aureus [21]): 9.38 µg/mL (≈ 2.74 µM)
- MIC (Bacillus subtilis [22]): 75 µg/mL (≈ 21.9 µM)
- MIC (Pseudomonas aeruginosa [23]): 18.8 µg/mL (≈ 5.48 µM)
- MIC (Staphylococcus aureus [24]): 4.69 µg/mL (≈ 1.37 µM)
- MIC (Pseudomonas aeruginosa [25]): 9.38 µg/mL (≈ 2.74 µM)
- MIC (Candida albicans [26]): 1.37 µM (≈ 4.69 µg/mL)
- MIC (Staphylococcus aureus [27]): 5.48 µM (≈ 18.8 µg/mL)
- Activity (Escherichia coli [28]): Active
- Activity (Escherichia coli [29]): Active
